The source of these data is ChEMBL document CHEMBL3593234, “Lanostane Triterpenes from the Tibetan Medicinal Mushroom Ganoderma leucocontextum and Their Inhibitory Effects on HMG-CoA Reductase and α-Glucosidase” (J Nat Prod, 2015).

Usually IC50 stands for the midpoint of a concentration-inhibition curve.

The target of experiment [1] is T1, 3-hydroxy-3-methylglutaryl-coenzyme A reductase (Homo sapiens, UniProt P04035).
T1 sequence (P04035 whole entry): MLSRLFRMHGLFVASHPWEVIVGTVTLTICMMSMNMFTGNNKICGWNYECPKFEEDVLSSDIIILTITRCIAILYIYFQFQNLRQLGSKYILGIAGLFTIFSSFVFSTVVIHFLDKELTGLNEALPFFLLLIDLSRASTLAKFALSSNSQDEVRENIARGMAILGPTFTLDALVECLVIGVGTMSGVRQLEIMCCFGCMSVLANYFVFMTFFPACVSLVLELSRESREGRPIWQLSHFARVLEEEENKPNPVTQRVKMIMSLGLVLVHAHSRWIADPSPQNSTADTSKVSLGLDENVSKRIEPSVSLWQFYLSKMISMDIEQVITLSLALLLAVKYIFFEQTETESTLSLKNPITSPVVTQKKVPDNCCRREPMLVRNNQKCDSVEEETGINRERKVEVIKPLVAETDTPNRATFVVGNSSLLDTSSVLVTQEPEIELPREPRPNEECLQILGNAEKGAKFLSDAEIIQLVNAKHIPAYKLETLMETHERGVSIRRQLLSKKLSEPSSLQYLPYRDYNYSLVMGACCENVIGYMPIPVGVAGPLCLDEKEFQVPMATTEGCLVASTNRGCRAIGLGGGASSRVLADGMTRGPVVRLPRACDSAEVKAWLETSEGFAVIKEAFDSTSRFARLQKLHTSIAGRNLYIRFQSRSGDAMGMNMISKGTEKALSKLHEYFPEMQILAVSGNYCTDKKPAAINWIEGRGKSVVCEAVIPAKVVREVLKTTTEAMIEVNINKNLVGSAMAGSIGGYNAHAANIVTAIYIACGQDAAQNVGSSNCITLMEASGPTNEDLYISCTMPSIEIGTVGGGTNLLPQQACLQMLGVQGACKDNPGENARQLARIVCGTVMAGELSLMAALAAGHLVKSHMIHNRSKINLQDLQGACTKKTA
The experiment can be described thus: Inhibition of HMG-CoA reductase (unknown origin). Put shortly: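 Pig liver microsomal enzyme (about 4 U/mL final), colorimetric. Compounds at 2.5–80 μM final with HMG-CoA (200 μM final) in 0.1 mol/L potassium phosphate pH 7.0 (3.5 mmol/L EDTA, 10 mmol/L DTT, 0.1 g/L BSA). Preincubated 5 min at 37 °C, then NADPH (100 μM final) added for 15 min at 37 °C. A340 read; % inhibition against enzyme-free blanks and compound-free controls.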

A short description of experiment [2]: Inhibition of Baker's yeast alpha-glucosidase. The arrangement: species or system Saccharomyces cerevisiae. A digest of the protocol:
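Baker's yeast α-glucosidase assay read by absorbance at 405 nm. Control wells got phosphate buffer instead of compound, and blanks got buffer instead of enzyme. Percent inhibition was calculated from blank-corrected OD of test versus control wells.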

A short description of experiment [3]: Inhibition of alpha-glucosidase in rat intestinal mucosa pre-incubated for 40 mins using p-nitrophenyl-alpha-D-glucopyranoside substrate. The experiment is classed as tissue-based. A digest of the protocol: (§1)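 Rat intestinal mucosa powder (1.0 g) was suspended in 3 mL 0.9% saline and sonicated at 4 °C (12 × 30 s), then spun at 10000g, 4 °C, 30 min; the supernatant served as enzyme. Compound in DMSO was mixed with substrate (maltose, sucrose or p-nitrophenyl-α-D-glucopyranoside) in 0.1 M phosphate buffer pH 6.9 and preincubated 40 min. Glucose was read by GOD kit at 550 nm, with blank-corrected percent inhibition.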

For experiment [4], the target named is Sucrase-isomaltase, intestinal (Rattus norvegicus, UniProt P23739). The experiment can be described thus: Inhibition of sucrase in rat intestinal mucosa pre-incubated for 40 mins using sucrose substrate. It is filed as tissue-based. Put shortly:
as §1

For experiment [5], the system named is PC-3. The experiment in a line: Cytotoxicity against human PC3 cells by MTT method. It is filed as functional, cell-based. The following applies: Homo sapiens, PC-3.
Experiment [6] addresses T2, 3-hydroxy-3-methylglutaryl-coenzyme A reductase (Sus scrofa, UniProt Q1W675).
T2 sequence (Q1W675 whole entry): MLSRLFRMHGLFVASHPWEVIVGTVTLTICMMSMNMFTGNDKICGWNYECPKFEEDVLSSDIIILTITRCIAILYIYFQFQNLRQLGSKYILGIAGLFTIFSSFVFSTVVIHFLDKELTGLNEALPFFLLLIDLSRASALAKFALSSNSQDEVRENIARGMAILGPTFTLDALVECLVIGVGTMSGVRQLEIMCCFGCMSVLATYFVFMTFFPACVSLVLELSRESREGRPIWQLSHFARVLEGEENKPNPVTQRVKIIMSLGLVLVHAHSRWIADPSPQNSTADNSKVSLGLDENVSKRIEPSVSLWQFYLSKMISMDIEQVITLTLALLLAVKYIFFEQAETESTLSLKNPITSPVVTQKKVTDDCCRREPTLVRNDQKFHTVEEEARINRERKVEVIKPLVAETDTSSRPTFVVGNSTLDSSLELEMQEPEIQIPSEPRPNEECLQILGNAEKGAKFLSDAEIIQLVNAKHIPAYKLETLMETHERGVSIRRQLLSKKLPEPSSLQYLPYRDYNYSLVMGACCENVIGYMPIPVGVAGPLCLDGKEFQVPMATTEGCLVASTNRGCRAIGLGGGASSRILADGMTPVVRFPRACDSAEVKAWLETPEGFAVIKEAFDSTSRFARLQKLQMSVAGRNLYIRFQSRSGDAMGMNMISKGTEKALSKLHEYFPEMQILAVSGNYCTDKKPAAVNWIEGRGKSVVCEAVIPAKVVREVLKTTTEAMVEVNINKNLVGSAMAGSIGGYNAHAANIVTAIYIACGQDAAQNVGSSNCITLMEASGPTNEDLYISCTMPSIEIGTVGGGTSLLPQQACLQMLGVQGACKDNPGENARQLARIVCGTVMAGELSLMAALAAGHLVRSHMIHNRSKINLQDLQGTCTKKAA
The experiment can be described thus: Inhibition of pig liver microsomes HMG-CoA reductase incubated for 5 mins in using HMG-CoA and NADPH by colorimetric method. Put shortly: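 Pig liver microsomal HMG-CoA reductase at about 4 U/mL final, with compound at 2.5–80 μM final and 200 μM HMG-CoA. Buffer was 0.1 mol/L potassium phosphate pH 7.0 with EDTA, dithiothreitol and BSA. After 5 min at 37 °C, 100 μM NADPH was added for 15 min at 37 °C. Absorbance was read at 340 nm, with percent inhibition from blank-corrected OD.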
A general note: Liver microsomes are vesicles of endoplasmic reticulum, rich in cytochrome P450 enzymes.

Experiment [7] deals with K562. The experiment can be described thus: Cytotoxicity against human K562 cells by MTT method. It is filed as functional, cell-based. The following applies: Homo sapiens, K562. (Formazan colour is commonly taken as a measure of viable cells.)
Experiment [8] is described as follows: Inhibition of alpha-glucosidase (unknown origin). Also noted: species or system Homo sapiens. Put shortly: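 Baker's yeast enzyme with phosphate buffer; absorbance read at 405 nm. Compound-free controls and enzyme-free blanks used. % inhibition = [(ODcontrol − ODcontrol blank) − (ODtest − ODtest blank)]/(ODcontrol − ODcontrol blank) × 100.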

The structures appear in SMILES notation.

Sequence of Sucrase-isomaltase, intestinal (P23739 1-1013 limits assumed): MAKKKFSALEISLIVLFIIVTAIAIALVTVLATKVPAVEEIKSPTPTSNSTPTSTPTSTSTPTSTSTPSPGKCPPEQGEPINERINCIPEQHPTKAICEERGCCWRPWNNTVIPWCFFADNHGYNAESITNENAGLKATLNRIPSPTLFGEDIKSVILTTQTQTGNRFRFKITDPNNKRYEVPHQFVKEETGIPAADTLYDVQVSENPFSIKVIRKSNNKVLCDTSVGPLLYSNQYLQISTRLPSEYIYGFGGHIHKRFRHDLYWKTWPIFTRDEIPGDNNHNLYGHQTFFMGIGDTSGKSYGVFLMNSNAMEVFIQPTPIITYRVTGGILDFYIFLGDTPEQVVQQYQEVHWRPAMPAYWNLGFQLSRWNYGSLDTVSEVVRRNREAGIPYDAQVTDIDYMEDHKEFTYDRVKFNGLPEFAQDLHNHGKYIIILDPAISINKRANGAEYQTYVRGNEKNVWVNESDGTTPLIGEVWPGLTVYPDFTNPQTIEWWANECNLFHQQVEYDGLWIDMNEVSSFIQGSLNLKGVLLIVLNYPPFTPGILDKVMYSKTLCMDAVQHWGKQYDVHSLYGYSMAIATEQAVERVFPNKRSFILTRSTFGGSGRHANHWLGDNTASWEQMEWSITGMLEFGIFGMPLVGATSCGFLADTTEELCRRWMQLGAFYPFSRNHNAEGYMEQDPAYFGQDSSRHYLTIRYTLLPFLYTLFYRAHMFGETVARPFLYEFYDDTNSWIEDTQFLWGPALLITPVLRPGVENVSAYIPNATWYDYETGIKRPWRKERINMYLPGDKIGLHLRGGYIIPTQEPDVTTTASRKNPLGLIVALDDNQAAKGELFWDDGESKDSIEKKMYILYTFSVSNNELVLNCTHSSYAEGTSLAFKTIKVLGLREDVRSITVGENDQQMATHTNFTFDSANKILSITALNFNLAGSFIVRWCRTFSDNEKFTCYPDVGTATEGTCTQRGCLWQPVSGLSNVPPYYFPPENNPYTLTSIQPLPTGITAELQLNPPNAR
Sequence of Sucrase-isomaltase, intestinal (P23739 1014-1841 limits assumed): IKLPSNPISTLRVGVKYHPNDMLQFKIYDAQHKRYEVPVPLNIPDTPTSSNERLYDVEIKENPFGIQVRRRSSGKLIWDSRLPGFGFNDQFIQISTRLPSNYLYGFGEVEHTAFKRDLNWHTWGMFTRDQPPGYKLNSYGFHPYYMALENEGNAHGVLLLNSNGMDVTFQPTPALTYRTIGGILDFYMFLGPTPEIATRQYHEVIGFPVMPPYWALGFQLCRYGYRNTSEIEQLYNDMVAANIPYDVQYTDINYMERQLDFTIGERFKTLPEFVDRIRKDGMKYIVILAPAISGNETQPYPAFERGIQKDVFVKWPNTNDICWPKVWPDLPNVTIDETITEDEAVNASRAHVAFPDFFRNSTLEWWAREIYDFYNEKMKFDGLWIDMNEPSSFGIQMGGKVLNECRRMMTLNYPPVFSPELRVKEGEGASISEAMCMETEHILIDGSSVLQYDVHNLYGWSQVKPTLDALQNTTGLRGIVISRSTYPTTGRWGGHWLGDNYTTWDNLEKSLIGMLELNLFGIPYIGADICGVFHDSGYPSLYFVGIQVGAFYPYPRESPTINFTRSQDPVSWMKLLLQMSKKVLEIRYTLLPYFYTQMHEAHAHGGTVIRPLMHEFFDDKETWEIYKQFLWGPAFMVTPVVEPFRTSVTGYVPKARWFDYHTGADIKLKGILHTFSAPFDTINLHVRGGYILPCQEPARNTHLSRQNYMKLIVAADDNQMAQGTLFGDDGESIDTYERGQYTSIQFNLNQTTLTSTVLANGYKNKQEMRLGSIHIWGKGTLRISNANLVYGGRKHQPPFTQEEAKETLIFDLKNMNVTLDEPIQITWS

`C/C(=C\CC[C@@H](C)[C@H]1C[C@H](O)[C@@]2(C)C3=CC[C@H]4C(C)(C)C(=O)CC[C@]4(C)C3=CC[C@]12C)C(=O)O` registered an IC50 in experiment [1] of 21.7 µM.
In experiment [1], `C/C(=C\CC[C@@H](C)[C@H]1CC[C@@]2(C)C3=C(CC[C@]12C)[C@@]1(C)CC[C@H](O)C(C)(C)[C@@H]1CC3=O)C(=O)O` yielded an IC50 of 22.3 µM.
In the case of `CC(C)=CCC/C(C)=C/CC/C(=C/Cc1cc(O)ccc1O)C(=O)OC[C@@](C)(O)[C@@H](O)CC[C@@H](C)[C@H]1CC[C@@]2(C)C3=CC[C@H]4C(C)(C)C(=O)CC[C@]4(C)C3=CC[C@]12C`, the IC50 was determined as 13.6 µM in experiment [2]; 1.5 µM in experiment [3]; 8.4 µM in experiment [4]; 58.4 µM in experiment [5]; 18.9 µM in experiment [6]; 48.6 µM in experiment [7].
As for `CC(C)=CCC/C(C)=C/CC/C(=C/Cc1cc(O)ccc1O)C(=O)O[C@@H](CC[C@@H](C)[C@H]1CC[C@@]2(C)C3=CC[C@H]4C(C)(C)C(=O)CC[C@]4(C)C3=CC[C@]12C)[C@](C)(O)CO`, the concentration for half-maximal inhibition (IC50) in experiment [2] turned out to be 2.5 µM; in experiment [3], 8.1 µM; in experiment [4], 22.5 µM; in experiment [5] it was 14.4 µM; in experiment [6], 24.1 µM; in experiment [7], 48.4 µM.
With `CC(C)=CCC/C(C)=C/CC/C(=C\Cc1cc(O)ccc1O)C(=O)O[C@@H](CC[C@@H](C)[C@H]1CC[C@@]2(C)C3=CC[C@H]4C(C)(C)C(=O)CC[C@]4(C)C3=CC[C@]12C)[C@](C)(O)CO`, the IC50 in experiment [2] was > 50 µM; in experiment [3] it was > 50 µM; in experiment [4], > 50 µM; in experiment [5] it was > 200 µM; in experiment [6], > 100 µM; in experiment [7], 104 µM.
Regarding `CC(C)=CCC/C(C)=C/CC/C(=C/Cc1cc(O)ccc1O)C(=O)OC[C@@](C)(O)[C@@H](O)CC[C@@H](C)[C@H]1CC[C@@]2(C)C3=C(CC[C@]12C)[C@@]1(C)CCC(=O)C(C)(C)[C@@H]1CC3=O`, the IC50 in experiment [2] is 5.9 µM; in experiment [3], 9.3 µM; in experiment [4] it was 18.5 µM; in experiment [5], 10.8 µM; in experiment [6], > 100 µM; in experiment [7], 10.7 µM.
On to `C/C(=C\CC[C@@H](C)[C@H]1CC[C@@]2(C)C3=CC[C@H]4C(C)(C)[C@@H](O)CC[C@]4(C)C3=CC[C@]12C)CO` [GANODEROL B], for which inhibition in experiment [8] was half-maximal at 120 µM (IC50).
